Columns and labels:
Acinetobacter baumannii [1] = experiment: Antibiofilm activity against Acinetobacter baumannii ATCC 19606; format: functional, organism-based; conditions: ATCC 19606 = CIP 70.34 = JCM 6841
How it was run: (§1)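 Crystal violet reporter assay of biofilm formation, run as a dose-response. IC50 is the concentration inhibiting 50% of biofilm formation. Highest concentration tested 200 µM.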

Staphylococcus aureus [2] = experiment: Antibacterial activity against Staphylococcus aureus ATCC 29213; format: functional
How it was run: (§2)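 MIC, the minimum inhibitory concentration, measured against planktonic bacteria.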

Pseudomonas aeruginosa [3] = experiment: Antibacterial activity against Pseudomonas aeruginosa PA14; format: functional
Pseudomonas aeruginosa [4] = experiment: Antibiofilm activity against Pseudomonas aeruginosa PA14; format: functional, organism-based; how it was run: as §1
Acinetobacter baumannii [5] = experiment: Antibacterial activity against multi-drug resistant Acinetobacter baumannii ATCC BAA-1605; format: functional; how it was run: as §2
Staphylococcus aureus [6] = experiment: Antibiofilm activity against Staphylococcus aureus ATCC 29213 assessed as biofilm dispersal; format: functional, organism-based
How it was run: (§3)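 Dispersal of pre-formed biofilms, tested in dose-response. The value reported is EC50.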

Acinetobacter baumannii [7] = experiment: Antibacterial activity against Acinetobacter baumannii ATCC 19606; format: functional; conditions: ATCC 19606 = CIP 70.34 = JCM 6841; how it was run: as §2
Acinetobacter baumannii [8] = experiment: Antibiofilm activity against Acinetobacter baumannii ATCC 19606 assessed as biofilm dispersal; format: functional, organism-based; conditions: ATCC 19606 = CIP 70.34 = JCM 6841
How it was run: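 Dispersal of pre-formed A. baumannii biofilms, run as a dose-response. EC50 values are reported for dispersal.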

[9] = Cytotoxicity against sheep RBC assessed hemolysis; format: cell-based, Ovis aries, Erythrocyte; conditions: sheep red blood cells, read-out: HD50 (the source's name)
How it was run: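 Red blood cell hemolysis assay using defibrinated sheep blood. HD50 is the concentration at which 50% hemolysis is observed.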

Staphylococcus aureus [10] = experiment: Antibacterial activity against methicillin-resistant Staphylococcus aureus; format: functional; how it was run: as §2
Staphylococcus aureus [11] = experiment: Antibiofilm activity against methicillin-resistant Staphylococcus aureus assessed as biofilm dispersal; format: functional, organism-based; how it was run: as §3
Staphylococcus aureus [12] = experiment: Antibiofilm activity against methicillin-resistant Staphylococcus aureus; format: functional, organism-based
How it was run: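 Biofilm inhibition dose-response study. Biofilm formation is quantified with a crystal violet reporter assay. IC50 is the concentration that inhibits 50% of biofilm formation.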

SMILES | IC50 (Acinetobacter baumannii [1]) | MIC (Staphylococcus aureus [2]) | MIC (Pseudomonas aeruginosa [3]) | IC50 (Pseudomonas aeruginosa [4]) | MIC (Acinetobacter baumannii [5]) | EC50 (Staphylococcus aureus [6]) | MIC (Acinetobacter baumannii [7]) | EC50 (Acinetobacter baumannii [8]) | HC50 [9] | MIC (Staphylococcus aureus [10]) | EC50 (Staphylococcus aureus [11]) | IC50 (Staphylococcus aureus [12])
CC(C)[C@@H]1CC[C@@H](C)C[C@H]1OC(=O)N(CCCCCCc1cn(CCCCCc2c[nH]c(N)n2)nn1)CCc1ccccn1.Cl | 19.2 µM | 4 µg/mL | > 128 µg/mL | > 200 µM | 16 µg/mL | > 200 µM | 16 µg/mL | 37.5 µM | 93.8 µM | 8 µg/mL | > 200 µM | 
CC(C)[C@@H]1CC[C@@H](C)C[C@H]1OC(=O)N(CCCCCCc1cn(CCCCCCc2c[nH]c(N)n2)nn1)CCc1ccccn1.Cl | 18.4 µM | 4 µg/mL | > 128 µg/mL | > 200 µM | > 128 µg/mL |  | 32 µg/mL |  | 46 µM | 4 µg/mL |  | 
CC(C)[C@@H]1CC[C@@H](C)C[C@H]1OC(=O)N(CCCCCCc1cn(CCCCCCCc2c[nH]c(N)n2)nn1)CCc1ccccn1.Cl | 16.7 µM | 4 µg/mL | > 128 µg/mL | > 200 µM | > 128 µg/mL | 32.5 µM | > 128 µg/mL | 20.6 µM | 42.7 µM | 4 µg/mL | 38.1 µM | 
CC(C)[C@@H]1CC[C@@H](C)C[C@H]1OC(=O)NCCCCCc1c[nH]c(N)n1.Cl | 19.2 µM | 32 µg/mL | 32 µg/mL | 18 µM | 32 µg/mL |  | 32 µg/mL |  | 464 µM | 32 µg/mL |  | 
CC(C)[C@@H]1CC[C@@H](C)C[C@H]1OC(=O)NCCCCCCc1c[nH]c(N)n1.Cl |  | 8 µg/mL | 64 µg/mL | 18 µM | 16 µg/mL |  | 16 µg/mL |  | 229 µM | 8 µg/mL |  | 
CC(C)[C@@H]1CC[C@@H](C)C[C@H]1OC(=O)NCCCCCCCc1c[nH]c(N)n1.Cl | 16.7 µM | 8 µg/mL | 64 µg/mL |  | 8 µg/mL | 38.8 µM | 8 µg/mL | 68.3 µM | 474 µM | 8 µg/mL | 53.5 µM | 
CC(C)[C@@H]1CC[C@@H](C)C[C@H]1OC(=O)NCCn1cc(CCCCCc2c[nH]c(N)n2)nn1.Cl | 94.9 µM | 16 µg/mL | > 128 µg/mL | 58.7 µM | 128 µg/mL |  | 64 µg/mL |  | 474 µM | 64 µg/mL |  | 29.9 µM
CC(C)[C@@H]1CC[C@@H](C)C[C@H]1OC(=O)NCCCn1cc(CCCCCc2c[nH]c(N)n2)nn1.Cl |  | 16 µg/mL | 64 µg/mL | 40.3 µM | 64 µg/mL |  | 64 µg/mL |  | 318 µM | 16 µg/mL |  | 20.5 µM
CC(=O)NCCCCCCc1cn(CCCCCc2c[nH]c(N)n2)nn1.Cl | > 200 µM | > 128 µg/mL | > 128 µg/mL | > 200 µM | > 128 µg/mL |  | > 128 µg/mL |  | > 800 µM | > 128 µg/mL |  | > 200 µM

— ChEMBL document CHEMBL1667831, “Synthesis and biological evaluation of 2-aminoimidazole/carbamate hybrid anti-biofilm and anti-microbial agents” (Bioorg Med Chem Lett, 2011)
